{"source": "ChEMBL document CHEMBL1131599", "about": "“Synthesis of C3 heteroatom-substituted azetidinones that display potent cholesterol absorption inhibitory activity” (1998)", "key": {"[1]": {"experiment": "Percent reduction of liver cholesterol ester levels after po administration of compound in cholesterol fed hamsters at a dose 10 mg/kg/day", "format": "functional", "conditions": "Cricetulus griseus", "outline": "(§1)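 Cholesterol-fed hamsters were dosed orally for 7 days, with doses in mg/kg/day. The value is % inhibition at the stated dose, or an ED50 in mg/kg/day, with n = 4 animals per compound.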"}, "[2]": {"experiment": "Ability to inhibit liver cholesterol ester was determined in cholesterol fed hamsters", "format": "functional, Cricetulus griseus", "outline": "as §1"}, "[3]": {"experiment": "Percent reduction of liver cholesterol ester levels after po administration of compound in cholesterol fed hamsters at a dose 1 mg/kg/day", "format": "functional, Cricetulus griseus", "conditions": "for inhibition in vivo at 1 mg/kg/day: Cricetulus griseus, Liver, po", "outline": "as §1"}, "[4]": {"experiment": "Percent reduction of liver cholesterol ester levels after po administration of compound in cholesterol fed hamsters at a dose 3 mg/kg/day", "format": "functional", "conditions": "Cricetulus griseus", "outline": "as §1"}, "[5]": {"experiment": "Percent reduction of liver cholesterol ester levels after po administration of compound in cholesterol fed hamsters at a dose 25 mg/kg/day", "format": "functional", "conditions": "Cricetulus griseus", "outline": "(§2)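 Cholesterol-fed hamsters received the compound orally once daily for 7 days, with dose expressed as mg/kg/day. Four animals per compound. Values are reported as % inhibition at the given dose, or as an ED50 in mg/kg/day.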"}, "[6]": {"experiment": "Percent reduction of Liver cholesterol ester levels after peroral administration in cholesterol fed hamsters", "format": "functional, Cricetulus griseus", "outline": "as §1"}, "[7]": {"experiment": "Percent reduction of Liver cholesterol ester levels after peroral administration in cholesterol fed hamsters at a dose 10 mg/kg/day", "format": "functional", "conditions": "Cricetulus griseus, route oral", "outline": "as §1"}, "[8]": {"experiment": "Percent reduction of liver cholesterol ester levels after po administration of compound in cholesterol fed hamsters.", "format": "functional, Cricetulus griseus", "outline": "as §2"}}, "data": [{"smiles": "COc1ccc([C@H]2C(SCCc3ccccc3)C(=O)N2c2ccccc2)cc1", "note": "(stereo partly specified)", "values": [{"measurement": "inhibition in vivo at 10 mg/kg/day", "setting": "[1]", "value": -31, "unit": "%"}]}, {"smiles": "COc1ccc([C@@H]2[C@H]([S+]([O-])CCc3ccccc3)C(=O)N2c2ccccc2)cc1", "note": "(stereo partly specified)", "values": [{"measurement": "ED50", "setting": "[2]", "value": 0.58, "unit": "mg/kg/day"}, {"measurement": "inhibition in vivo at 1 mg/kg/day", "setting": "[3]", "value": 58, "unit": "%"}, {"measurement": "inhibition in vivo at 3 mg/kg/day", "setting": "[4]", "value": 78, "unit": "%"}]}, {"smiles": "COc1ccc([C@@H]2[C@@H](P(=O)(O)CCc3ccccc3)C(=O)N2c2ccccc2)cc1", "values": [{"measurement": "inhibition in vivo at 25 mg/kg/day", "setting": "[5]", "value": 0, "unit": "%"}]}, {"smiles": "COc1ccc([C@@H]2[C@H](SCCc3ccccc3)C(=O)N2c2ccccc2)cc1", "values": [{"measurement": "inhibition in vivo at 10 mg/kg/day", "setting": "[1]", "value": 31, "unit": "%"}]}, {"smiles": "COc1ccc([C@@H]2C(SCCc3ccccc3)C(=O)N2c2ccccc2)cc1", "note": "(stereo partly specified)", "values": [{"measurement": "inhibition in vivo at 25 mg/kg/day", "setting": "[5]", "value": 97, "unit": "%"}]}, {"smiles": "COc1ccc([C@@H]2[C@H](C(O)CCc3ccccc3)C(=O)N2c2ccccc2)cc1", "note": "(stereo partly specified)", "values": [{"measurement": "ED50", "setting": "[6]", "value": 0.4, "unit": "mg/kg/day"}]}, {"smiles": "COc1ccc([C@@H]2[C@@H](CCP(=O)(OC)c3ccccc3)C(=O)N2c2ccccc2)cc1", "note": "(stereo partly specified)", "values": [{"measurement": "inhibition in vivo at 25 mg/kg/day", "setting": "[5]", "value": 0, "unit": "%"}]}, {"smiles": "COc1ccc([C@@H]2[C@@H](CCP(=O)(O)c3ccccc3)C(=O)N2c2ccccc2)cc1", "values": [{"measurement": "inhibition in vivo at 25 mg/kg/day", "setting": "[5]", "value": 0, "unit": "%"}]}, {"smiles": "COc1ccc([C@@H]2[C@@H](CCC(O)c3ccccc3)C(=O)N2c2ccccc2)cc1", "note": "(stereo partly specified)", "values": [{"measurement": "ED50", "setting": "[6]", "value": 0.9, "unit": "mg/kg/day"}]}, {"smiles": "COc1ccc([C@@H]2[C@@H](CCS(=O)(=O)c3ccccc3)C(=O)N2c2ccccc2)cc1", "values": [{"measurement": "inhibition in vivo at 10 mg/kg/day", "setting": "[1]", "value": 23, "unit": "%"}]}, {"smiles": "COc1ccc([C@@H]2[C@@H](CCSc3ccccc3)C(=O)N2c2ccccc2)cc1", "values": [{"measurement": "inhibition in vivo at 10 mg/kg/day", "setting": "[7]", "value": 0, "unit": "%"}]}, {"smiles": "O=C1[C@H]([S+]([O-])CCc2ccccc2)[C@@H](c2ccc(O)cc2)N1c1ccc(F)cc1", "note": "(stereo partly specified)", "values": [{"measurement": "inhibition in vivo at 1 mg/kg/day", "setting": "[3]", "value": 82, "unit": "%"}, {"measurement": "inhibition in vivo at 10 mg/kg/day", "setting": "[1]", "value": 56, "unit": "%"}]}, {"smiles": "COc1ccc([C@@H]2[C@@H](CC[S+]([O-])c3ccccc3)C(=O)N2c2ccccc2)cc1", "note": "(stereo partly specified)", "values": [{"measurement": "inhibition in vivo at 10 mg/kg/day", "setting": "[1]", "value": 21, "unit": "%"}]}, {"smiles": "O=C1[C@H](SCCc2ccccc2)[C@@H](c2ccc(O)cc2)N1c1ccc(F)cc1", "values": [{"measurement": "inhibition in vivo at 1 mg/kg/day", "setting": "[3]", "value": 83, "unit": "%"}]}, {"smiles": "COc1ccc([C@@H]2C([S+]([O-])CCc3ccccc3)C(=O)N2c2ccccc2)cc1", "note": "(stereo partly specified)", "values": [{"measurement": "ED50", "setting": "[2]", "value": 0.59, "unit": "mg/kg/day"}, {"measurement": "inhibition in vivo at 25 mg/kg/day", "setting": "[5]", "value": 97, "unit": "%"}]}, {"smiles": "COc1ccc([C@@H]2[C@@H](P(=O)(CCc3ccccc3)OC)C(=O)N2c2ccccc2)cc1", "note": "(stereo partly specified)", "values": [{"measurement": "Inhibition", "setting": "[8]", "value": 0, "unit": "%"}]}, {"smiles": "O=C1[C@@H](SCCc2ccccc2)[C@@H](c2ccc(O)cc2)N1c1ccc(F)cc1", "values": [{"measurement": "inhibition in vivo at 1 mg/kg/day", "setting": "[3]", "value": 0, "unit": "%"}]}, {"smiles": "COc1ccc([C@@H]2C(S(=O)(=O)CCc3ccccc3)C(=O)N2c2ccccc2)cc1", "note": "(stereo partly specified)", "values": [{"measurement": "inhibition in vivo at 25 mg/kg/day", "setting": "[5]", "value": 54, "unit": "%"}]}, {"smiles": "COc1ccc([C@@H]2[C@@H](SCCc3ccccc3)C(=O)N2c2ccccc2)cc1", "values": [{"measurement": "ED50", "setting": "[2]", "value": 0.13, "unit": "mg/kg/day"}, {"measurement": "inhibition in vivo at 1 mg/kg/day", "setting": "[3]", "value": 89, "unit": "%"}]}, {"smiles": "COc1ccc([C@@H]2[C@@H]([S+]([O-])CCc3ccccc3)C(=O)N2c2ccccc2)cc1", "note": "(stereo in doubt; 26)", "values": [{"measurement": "ED50", "setting": "[2]", "value": 0.9, "unit": "mg/kg/day"}, {"measurement": "Inhibition", "setting": "[3]", "value": 58, "unit": "%"}]}, {"smiles": "COc1ccc([C@@H]2[C@@H]([S+]([O-])CCc3ccccc3)C(=O)N2c2ccccc2)cc1", "note": "(stereo in doubt; 27)", "values": [{"measurement": "ED50", "setting": "[2]", "value": 0.21, "unit": "mg/kg/day"}, {"measurement": "Inhibition", "setting": "[3]", "value": 82, "unit": "%"}]}, {"smiles": "O=C1[C@@H]([S+]([O-])CCc2ccccc2)[C@@H](c2ccc(O)cc2)N1c1ccc(F)cc1", "note": "(stereo in doubt; 37)", "values": [{"measurement": "inhibition in vivo at 1 mg/kg/day", "setting": "[3]", "value": 40, "unit": "%"}]}, {"smiles": "O=C1[C@@H]([S+]([O-])CCc2ccccc2)[C@@H](c2ccc(O)cc2)N1c1ccc(F)cc1", "note": "(stereo in doubt; 38)", "values": [{"measurement": "Inhibition", "setting": "[3]", "value": 42, "unit": "%"}]}, {"smiles": "COc1ccc([C@@H]2[C@@H](CCCc3ccccc3)C(=O)N2c2ccc(OC)cc2)cc1", "note": "[SCH-48461]", "values": [{"measurement": "ED50", "setting": "[6]", "value": 2.2, "unit": "mg/kg/day"}]}]}
